Assay results from different studies.
Each line is one published result; the experiments were not run side by side.
Target: 5-hydroxytryptamine receptor 2B (HTR2B, Homo sapiens, UniProt P41595)

Compound	test	measurement	value
CCCCN1CCC(COC(=O)c2ccc(N)c(OCF)c2)CC1	cell-free assay, radioligand	Ki	> 10000 nM
CCCC[C@H](NC(=O)[C@H](C)c1c(C)[nH]c2ccc(O)cc12)c1ncc(-c2cc3ccccc3nc2OC)[nH]1	ligand displacement	IC50	740 nM
CCOC(=O)[C@@]12C[C@@H]1[C@@H](n1cnc3c(N[C@H](C4CCC4)C4CC4)nc(I)nc31)[C@H](O)[C@@H]2O	calcium signal, antagonist	Kb	1.74 nM
CC(C)c1nc2cc(OCCCCN3CCN(c4cccc5c4OCCO5)CC3)ccc2s1	cell-free assay, radioligand	Ki	32 nM
O=C1c2ccccc2CCN1CCCCN1CCN(c2cccc(Cl)c2Cl)CC1	ligand displacement, radioligand	Ki	1.8 nM
Cc1ccc2cccc(N3CCN(CCCCOc4ccc5sc(C(C)C)nc5c4)CC3)c2n1	cell-free assay, radioligand	Ki	43 nM
COCCN(CCOC)C(=O)[C@@]12C[C@@H]1[C@@H](n1cnc3c(NC(C4CC4)C4CC4)nc(Cl)nc31)[C@H](O)[C@@H]2O	ligand displacement, radioligand	Ki	1230 nM
CNC(=O)[C@@]12C[C@@H]1[C@@H](n1cnc3c(NCCc4ccccc4)nc(I)nc31)[C@H](O)[C@@H]2O	cell-free assay, radioligand	Ki	117 nM
Cc1cc(NC(=O)Nc2ccc3c(ccn3C)c2)sn1	ligand displacement, radioligand	IC50	160 nM
CCOCc1nc(O)c(-c2nnc(Cc3ccc(Cl)cn3)o2)c(O)c1-c1c(OC)cccc1OC	ligand displacement, radioligand	IC50	> 30000 nM
